Experimental data published in ChEMBL document CHEMBL1125254, “Allosteric modifiers of hemoglobin. 2. Crystallographically determined binding sites and hydrophobic binding/interaction analysis of novel hemoglobin oxygen effectors” (J Med Chem, 1991).

Test: Allosteric activity evaluated as the ratio of the oxygen pressure in mmHg between hemoglobin-compound and compound-free hemoglobin (control) solution at which 50% oxygen saturation's are respectively attained.
Procedure, shortened: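 Oxygen equilibrium of human hemoglobin solutions at 2.7 mM Hb with compound at 10 mM, in 50 mM HEPES pH 7.4. P50 ratios are averaged, with standard deviations reported.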

Compound: CC(C)(Oc1ccc(NC(=O)Nc2cc(Cl)c(Cl)c(Cl)c2)cc1)C(=O)O
- P50d/P50c: 2.57

Compound: CC(C)(Oc1ccc(CNC(=O)c2cc(Cl)c(Cl)c(Cl)c2)cc1)C(=O)O
- P50d/P50c: 2.13

Compound: CC(C)(Oc1ccc(CNC(=O)c2cc(Cl)cc(Cl)c2)cc1)C(=O)O
- P50d/P50c: 2.48

Compound: CC(C)(Oc1ccc(CCNC(=O)c2ccc(Cl)cc2)cc1)C(=O)O
- P50d/P50c: 1.74

Compound: CC(C)(Oc1ccc(CC(=O)Nc2cc(Cl)cc(Cl)c2)cc1)C(=O)O
- P50d/P50c: 4.32

Compound: CC(C)(Oc1ccc(NC(=O)Nc2cc(Cl)cc(Cl)c2)cc1)C(=O)O
- P50d/P50c: 3.62

Compound: CC(C)(Oc1ccc(CC(=O)Nc2cc(Cl)c(Cl)c(Cl)c2)cc1)C(=O)O
- P50d/P50c: 3.17

Compound: CC(C)(Oc1ccc(CNC(=O)c2ccc(Cl)cc2)cc1)C(=O)O
- P50d/P50c: 2.58

Compound: CC(C)(Oc1ccc(NC(=O)Nc2ccc(Cl)c(Cl)c2)cc1)C(=O)O
- P50d/P50c: 1.77

Compound: CC(C)(Oc1ccc(CC(=O)Nc2ccc(Cl)cc2)cc1)C(=O)O
- P50d/P50c: 2.79
